According to ChEMBL document CHEMBL1641525, “Antiproliferative and apoptotic sesquiterpene lactones from Carpesium faberi” (Bioorg Med Chem Lett, 2011):
In brackets after ≈: the same amount, converted by molar mass. Activity calls are given as the source filed them. The calls are words filed in the database; no cut-off is given here.

Legend:
MCF7 [1] = test: Antiproliferative activity against human MCF7 cells after 48 hrs by MTT assay; format: functional, cell-based; conditions: MCF7, 48 h
How it was run: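 MCF-7 (ATCC) grown in DMEM + 10% heat-inactivated FBS, penicillin/streptomycin, 37 °C, 5% CO2. Exponential cells seeded 4.0×10^3/well; after 24 h treated with a range of concentrations for 48 h in the dark. Medium refreshed, then MTT (1 mg/mL) for 4 h; formazan dissolved in DMSO, OD 570 nm. 0.5% DMSO negative control. IC50 from log concentration–viability curves.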

MCF7 [2] = test: Cell cycle arrest in human MCF7 cells assessed as accumulation at G2/M phase at IC50 concentration after 24 hrs using propidium iodide staining by flow cytometry; format: functional, cell-based
MCF7 [3] = test: Cell cycle arrest in human MCF7 cells assessed as accumulation at sub-G1 phase at IC50 concentration after 24 hrs using propidium iodide staining by flow cytometry; format: functional

Structure (SMILES) | IC50 (MCF7 [1]) [µg/mL] | Activity (MCF7 [2]) | Activity (MCF7 [3]) [%]
COc1cccc2c1C(=O)c1c(O)c3c(c(O)c1C2=O)C[C@@](O)(C(C)=O)C[C@@H]3O[C@H]1C[C@H](N)[C@H](O)[C@H](C)O1 [DAUNORUBICIN] | 0.5 (≈ 0.948 µM) |  | 
O=c1[nH]cc(F)c(=O)[nH]1 [FLUOROURACIL] | 14.1 (≈ 108 µM) |  | 
C/C(=C\CO)CC[C@@H]1[C@@]2(C)CCCC(C)(C)[C@@H]2CC[C@@]1(C)O | 18.6 (≈ 60.3 µM) |  | 
C[C@@H]1C[C@@H]2OC(=O)[C@@H](C)[C@H]2C[C@]2(C)[C@@H](O[C@@H]3O[C@H](CO)[C@@H](O)[C@H](O)[C@H]3O)CC[C@@H]12 | > 50 |  | 
C[C@@H]1C(=O)O[C@@H]2C[C@@]3(C)O[C@@H]3C[C@H](O)[C@@]3(C)O[C@@H]3C[C@H]12 [CARABROLACTONE A] | > 50 |  | 
C=C1C(=O)O[C@@H]2C[C@]3(C)[C@@H](CC[C@H](C)OC(C)=O)[C@@H]3C[C@H]12 | 9.4 (≈ 32.2 µM) | Active | > 5
C=C1C(=O)O[C@H]2C[C@@H](C)[C@@H]3CC[C@H](O)[C@@]3(C)C[C@H]12 [PSEUDOGUAIANOLIDE] | 9.8 (≈ 39.1 µM) | Active | 
C=C1C(=O)O[C@@H]2C[C@@]3(C)C[C@@H](O)CC(=C)[C@@H]3C[C@H]12 [IVALIN] | 12.5 (≈ 50.3 µM) |  | 
C/C(=C\CO)CCC[C@H](C)CCC[C@H](C)CCCC(C)C [TRANS-PHYTOL] | > 50 |  | 
C=C1C(=O)O[C@@H]2C[C@@]3(C)CCCC(=C)[C@]3(O)C[C@H]12 [TELEKIN] | 3 (≈ 12.1 µM) | Active | 
C=C1C(=O)O[C@@H]2C[C@@H](C)[C@@H]3CCC(=O)[C@@]3(C)C[C@H]12 | 3.9 (≈ 15.7 µM) |  | 
C=C1C(=O)O[C@@H]2C[C@H](C)C(CCC(C)=O)=CC[C@H]12 [TOMENTOSIN] | > 50 |  | 
C=C1C(=O)O[C@H]2C=C(C)[C@@H]3CC[C@](C)(O)[C@@H]3C[C@H]12 [4-EPI-ISOINUVISCOLIDE] | 16.3 (≈ 65.6 µM) |  | 
C=C1C(=O)O[C@H]2C[C@@](C)(O)C3=CC[C@](C)(O)[C@@H]3C[C@H]12 [GUAIANOLIDE] | 31.7 (≈ 120 µM) | Active | > 5
C=C1C(=O)O[C@H]2C[C@@H](C)[C@@H]3CC[C@H](O)[C@@]3(C)[C@@H](O)[C@H]12 [CARABROLACTONE B] | 10.7 (≈ 40.2 µM) |  | 
C=C1C[C@H](O)C[C@]2(C)C[C@H]3OC(=O)[C@@H](C)[C@H]3C[C@@]12O | > 50 |  | 
C=C1C(=O)O[C@H]2C[C@](C)(O)C3=CC[C@](C)(O)[C@@H]3C[C@H]12 | 31.9 (≈ 121 µM) |  | 
C=C1C(=O)O[C@@H]2C[C@](C)(O)C3=CC[C@](C)(O)[C@@H]3C[C@H]12 | 38.8 (≈ 147 µM) |  | 
C=C1C(=O)O[C@@H]2C[C@](C)(O)C3=CC[C@@](C)(O)[C@@H]3C[C@H]12 | 26.5 (≈ 100 µM) |  | 
